Screens as filed in PubChem.
A selection: hits, their analogues and other compounds. The true share with any hit is near 2.5%.
SENP8 block-1: inhibitors of human SENP8 protease | Q96LD8 | purified SENP8, Z-RLRGG-aminoluciferin cleavage, luminescence | inhibition, % at 10 µM | 330,000 tested, 1.2% active | AID 2540; in the data active = inhibition above about 50%
Target sequence (Q96LD8 whole entry, looked up): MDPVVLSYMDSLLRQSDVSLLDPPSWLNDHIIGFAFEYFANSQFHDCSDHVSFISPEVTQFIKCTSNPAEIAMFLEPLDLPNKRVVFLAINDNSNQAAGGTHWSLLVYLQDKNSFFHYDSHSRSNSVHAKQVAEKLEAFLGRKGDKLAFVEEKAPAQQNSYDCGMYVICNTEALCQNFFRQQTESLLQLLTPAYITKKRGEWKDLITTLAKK
SENP6 inh: SENP6 protease inhibition; Q9GZR1; Recombinant SENP6 catalytic domain, aminoluciferin luminescence; inhibition, % at 10 µM; 330,000 tested, 1.8% active; AID 2599;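 active = inhibition above about 50% at the single tested dose, limit read from the data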;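 note: plate controls were DMSO wells with enzyme for no effect and DMSO wells lacking enzyme for full effect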
Target sequence (Q9GZR1 628-1112 limits assumed): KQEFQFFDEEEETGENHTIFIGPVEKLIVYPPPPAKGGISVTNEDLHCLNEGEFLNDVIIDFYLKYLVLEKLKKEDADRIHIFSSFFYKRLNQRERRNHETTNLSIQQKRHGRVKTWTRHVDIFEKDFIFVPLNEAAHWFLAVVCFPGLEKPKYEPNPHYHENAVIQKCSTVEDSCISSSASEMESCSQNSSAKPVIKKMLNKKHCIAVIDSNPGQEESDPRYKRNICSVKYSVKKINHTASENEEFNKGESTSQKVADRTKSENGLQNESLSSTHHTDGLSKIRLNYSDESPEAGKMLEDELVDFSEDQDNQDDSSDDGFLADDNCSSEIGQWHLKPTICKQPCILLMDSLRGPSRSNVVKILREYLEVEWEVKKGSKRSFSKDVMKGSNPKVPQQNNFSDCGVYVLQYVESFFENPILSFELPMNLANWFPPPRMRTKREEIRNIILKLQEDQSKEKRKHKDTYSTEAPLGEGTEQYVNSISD
SENP7 inh: inhibitors of human SENP7 protease. recombinant SENP7, Z-RLRGG-aminoluciferin luminescence, 40 min. inhibition, % at 5 µM. 330,000 tested, 1.5% active. AID 434973;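 active = inhibition above about 50% at the single test dose, limit read from the data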;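 note: plate controls were DMSO with enzyme for no effect and no enzyme buffer wells for full effect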
SENP8 block-2: blocks human SENP8 cleavage of Nedd8 substrate. 360,000 tested, 0.64% active. inhibition, % at 20 µM. recombinant SENP8, Nedd8 substrate fluorescence. AID 602440. Q96LD8; in the data active = inhibition mostly above about 40%, no sharp cut-off; inactive = mostly below about 27%
SENP1 FRET inh: SENP1 (human) catalytic domain inhibition; Q9P0U3; recombinant SENP1 catalytic domain, CyPet-SUMO1-YPet FRET cleavage; inhibition, % at 10 µM; 360,000 tested, 0.21% active; AID 624204;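 active = inhibition at least 30% at 10 µM, raw YFP signal under a set limit, fluorescence ratio 0.5 to 1.5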;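 note: 0% = enzyme with DMSO and 100% = no enzyme wells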
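Controls: no-enzyme wells low, DMSO-plus-enzyme wells high control. Test system: human recombinant His6-tagged SENP1 catalytic domain enzyme. Reagent: SFCypet-SUMO1-SFYpet FRET protein substrate, 25 nM final. Doses: one dose per compound, 10 µM, 0.5% DMSO. Detection: FRET, CFP and YFP emission. Timing: 50 min reaction at room temperature.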
SENP8 conf: human SENP8 inhibition, confirmed; AID 488912; shares compounds with SENP7 inh; 6,200 tested, 40% active; inhibition, % at 12.5 µM; Recombinant SENP8, Z-RLRGG-aminoluciferin luminescence, 60 min;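 active = mean inhibition across replicates above about 50%, limit read from the data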
SENP6 conf: human SENP6 inhibition, confirmed; shares compounds with SENP7 inh; recombinant SENP6, Z-RLRGG-aminoluciferin luminescence; inhibition, % at 12.5 µM; 6,200 tested, 58% active; AID 488915
SENP7 conf: confirmation of human SENP7 protease inhibitors. inhibition, % at 12.5 µM. 6,200 tested, 69% active. AID 488917. recombinant SENP7, Z-RLRGG-aminoluciferin luminescence, 40 min. shares compounds with SENP7 inh
Casp3 select: caspase-3 inhibition (SENP selectivity assay); shares compounds with SENP7 inh; purified caspase-3, Z-DEVD-aminoluciferin luminescence, 60 min; inhibition, % at 12.5 µM; 6,200 tested, 60% active;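 active = mean inhibition above about 50%, limit read from the data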;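 note: plate controls were enzyme with DMSO for no effect and wells without caspase-3 for full effect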
SENP luc ctr: counter-screen for SENP inhibitors: luminescence interference; shares compounds with SENP7 inh; Pre-incubated SENP8/Z-RLRGG-aminoluciferin, luciferase luminescence interference; inhibition, % at 12.5 µM; 6,200 tested, 39% active; AID 488919;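 active = mean inhibition above about 50% when retested at one dose, limit read from the data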;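 note: plate controls were DMSO wells with completed reaction for no effect and substrate without enzyme for full effect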
Starred values were filed as active, the others as inactive; i = inactive; x = not tested or not shown.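 Rule for the calls, unless noted: active = mean inhibition above about 50% in the one-dose retest (limit read from the data); inactive = the rest.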

SMILES | SENP8 block-1 | SENP6 inh | SENP7 inh | SENP8 block-2 | SENP1 FRET inh | SENP8 conf | SENP6 conf | SENP7 conf | Casp3 select | SENP luc ctr
Oc1c(Br)cc(Br)cc1CNc1cccc2cccnc12 | 90.8* | 85.1* | 88.3* | -69.8 | -22.5 | 3.6 | 21.2 | 21.8 | 3.7 | -2.7
CN(C)c1ccc(/C=C(\C#N)c2ccccn2)cc1 | 96.1* | 95.8* | 98.7* | 4.3 | -25.6 | 98.2* | 98.8* | 102.5* | 96.7* | 72.0*
COc1ccc2[nH]c(-c3ccccc3)cc2c1 | 86.4* | 91.9* | 89.6* | -307.0 | 3.8 | 12.6 | 89.3* | 99.3* | 61.2* | 27.1
O=C(Nc1nc2ccsc2c(=O)s1)c1ccc(F)cc1Cl | 86.0* | 88.6* | 98.3* | -103.9 | -6.5 | 43.7 | 52.1* | 44.6 | 51.8* | 3.6
Nc1cccc(-c2nc3ccccc3s2)c1 | 93.1* | 100.2* | 100.0* | i | -19.2 | 95.9* | 98.3* | 102.9* | 95.6* | 97.0*
Cc1c(Cl)cccc1NC(=O)c1cccc(OC(F)F)c1 | -1.1 | -8.9 | 3.2 | 7.7 | 0.9 | x | x | x | x | x
Cn1c(-c2nnn(-c3ccc(F)cc3)n2)cc2ccccc21 | 39.1 | 52.4* | 11.3 | x | x | 17.3 | 9.7 | 13.2 | 7.8 | -4.5
O=C(c1cc(-c2ccc(Br)cc2)on1)N1CCCC1 | 39.3 | 55.0* | 42.4 | 11.8 | 0.8 | 3.9 | 7.1 | 33.1 | 39.2 | 9.1
COc1ccc(NC(=O)c2cc(-c3ccccc3Cl)no2)cc1 | 1.0 | -2.7 | -0.8 | 14.3 | 1.0 | x | x | x | x | x
CCOc1cc2c(cc1O)C(=NOC)CC1C2CCC2(C)C(O)CCC12 (stereo not given) | x | x | x | -3.6 | -5.4 | x | x | x | x | x
COC(=O)c1ccc(COc2cccc(C)c2C)cc1 | -13.8 | 17.2 | 3.7 | -2.2 | 1.1 | x | x | x | x | x
COc1ccc(NC(=O)c2cccs2)cc1 | 15.8 | 59.7* | 31.3 | 38.5 | -0.1 | 33.9 | 30.6 | 73.9* | 78.6* | 61.5*
CC(NC(=O)C1CCN(Cc2ccc(Oc3ccccc3)cc2)CC1)c1cccc2ccccc12 (stereo not given) | x | x | x | 13.5 | 4.5 | x | x | x | x | x
CCOc1ccc(-c2nc3ccccc3c(=O)o2)cc1 | 21.6 | 7.3 | 72.7* | -183.6 | 1.0 | 28.0 | 36.2 | 46.2 | 34.0 | 37.5
CCN1CCN(c2ccc(S(=O)(=O)N3CCOCC3)cc2N)CC1 | 3.6 | 22.5 | 7.5 | -0.5 | 0.4 | x | x | x | x | x
COc1ccc(NC(=O)CN2CCc3ccccc3C2)c([N+](=O)[O-])c1 | -3.7 | -4.3 | -8.8 | 19.1 | -8.9 | x | x | x | x | x
C/C(=N\Nc1ccc(S(N)(=O)=O)cc1[N+](=O)[O-])c1ccccc1O | -9.8 | -22.1 | -1.4 | 39.3 | 0.9 | x | x | x | x | x
CC1CCCN(C(=O)CSc2nnc(-c3ccncc3)n2C)C1 (stereo not given) | -0.3 | -9.5 | 5.1 | 3.4 | 0.5 | x | x | x | x | x
O=C1NC(=O)/C(=C\c2ccc(OCc3ccccc3)cc2)S1 | 44.6 | 64.5* | -1.8 | 15.5 | 2.1 | 16.8 | 33.4 | -0.7 | 5.9 | 6.0
CCn1c(Cc2ccccc2)nnc1SCC(=O)Nc1nccs1 | 2.6 | 0.8 | 82.0* | 19.7 | 0.6 | 10.3 | 8.1 | -6.1 | -3.0 | 1.6
O=c1cc(-c2ccccc2)nc2cc(-c3ccc(F)cc3)[nH]n12 | 78.6* | 87.0* | 42.5 | -488.3 | -16.0 | -4.1 | 2.2 | 4.4 | 11.7 | 1.6
CC(=O)c1cccc2c(O)c(C3=Nc4ccccc4C3=O)[nH]c12 | 59.1* | 54.5* | 13.0 | -0.6 | -10.2 | 48.3 | 59.5* | 42.8 | 46.0 | 18.7
O=C(Nc1ccccc1)C(=O)Nc1cccnc1 | 68.8* | 76.4* | 85.8* | 26.5 | 0.2 | 2.1 | 25.7 | 67.4* | 73.3* | 8.2
CC(C)=CC(=O)Nc1ccc2c(c1)OCO2 | 50.3* | 63.5* | 0.8 | 7.7 | 0.4 | 58.8* | 58.9* | 83.6* | 86.1* | 63.0*
O=C(/C=C/c1ccccc1Cl)Nc1ccncc1 | 35.2 | 61.7* | 29.6 | 24.7 | -1.2 | 26.4 | 20.7 | 68.5* | 29.1 | 58.4*
SMILES | SENP8 block-1 | SENP6 inh | SENP7 inh | SENP8 block-2 | SENP1 FRET inh | SENP8 conf | SENP6 conf | SENP7 conf | Casp3 select | SENP luc ctr
Cc1ccc(-c2nc(N/N=C/c3cccnc3)c3ccccc3n2)cc1 | 87.3* | 88.2* | 89.8* | -68.6 | -4.2 | 44.9 | 77.0* | 76.5* | 84.1* | 21.3
N#C/C(=C\c1ccc(Sc2ccccc2)o1)c1nc2ccccc2[nH]1 | 23.3 | 46.3 | 94.0* | -95.8 | -30.0 | 62.1* | 47.8 | 98.6* | 77.7* | 66.9*
Cn1c(Cc2ccccc2)nnc1SCC(=O)NC1CC1 | -3.8 | -16.3 | 4.7 | 10.1 | 1.2 | x | x | x | x | x
Cc1ccc2nc(/C=C/c3cccc(F)c3)ccc2c1 | 30.5 | 50.2* | 22.9 | -300.5 | 0.1 | 8.2 | 8.3 | 55.9* | 16.5 | 58.6*
COc1cccc(NC(=O)c2ccc3c(c2)N(C)CCS3)c1 | 94.1* | 91.2* | 95.9* | -466.0 | -19.9 | 95.2* | 95.7* | 100.3* | 93.8* | 95.6*
CCOc1ccc(/C=N/NC(=O)c2ccncc2)cc1OC | x | x | x | -5.7 | 2.0 | x | x | x | x | x
COc1ccc(NC(=O)c2cc(C3CCCCN3C(=O)c3cccs3)on2)c(C)c1 (stereo not given) | x | x | x | 11.4 | -1.6 | x | x | x | x | x
c1ccc(-c2ccc(-c3nc(-c4ccncc4)no3)cc2)cc1 | 82.9* | 90.9* | 22.9 | -8.9 | -1.3 | 41.6 | 37.3 | 27.4 | 71.7* | 6.1
COc1cc(C(=O)O)ccc1OCc1ccncc1 | 5.6 | 2.0 | 2.8 | 7.7 | -3.6 | x | x | x | x | x
O=C(CCc1nnc(C2(c3ccc(Cl)cc3)CCC2)o1)N1CCCC(O)C1 (stereo not given) | 9.7 | -12.8 | 3.1 | 11.5 | 4.4 | x | x | x | x | x
CC(C)Cc1cc(C(=O)Nc2cc(Cl)ccc2Cl)no1 | 0.8 | -16.6 | -4.9 | 4.5 | 2.4 | x | x | x | x | x
COCCCNc1nc2ccccc2nc1NS(=O)(=O)c1cccc(C)c1 | 1.1 | -22.6 | 4.0 | -275.7 | -10.5 | x | x | x | x | x
Cc1nc(-c2coc3cc(OCC(=O)O)ccc3c2=O)cs1 | 30.9 | 64.6* | 2.3 | -22.4 | 1.9 | 56.7* | 53.9* | 86.2* | 88.0* | 63.3*
